What was measured:
E. coli PBP 1b = target: T1, E. coli PBP 1b (Escherichia coli, UniProt P02919); assay: Lipid II-based in vitro transglycosylation assay; type: biochemical; details: read-out: Inhibition of PBP 1b activity at 50 μM
T1 sequence (P02919 1-844): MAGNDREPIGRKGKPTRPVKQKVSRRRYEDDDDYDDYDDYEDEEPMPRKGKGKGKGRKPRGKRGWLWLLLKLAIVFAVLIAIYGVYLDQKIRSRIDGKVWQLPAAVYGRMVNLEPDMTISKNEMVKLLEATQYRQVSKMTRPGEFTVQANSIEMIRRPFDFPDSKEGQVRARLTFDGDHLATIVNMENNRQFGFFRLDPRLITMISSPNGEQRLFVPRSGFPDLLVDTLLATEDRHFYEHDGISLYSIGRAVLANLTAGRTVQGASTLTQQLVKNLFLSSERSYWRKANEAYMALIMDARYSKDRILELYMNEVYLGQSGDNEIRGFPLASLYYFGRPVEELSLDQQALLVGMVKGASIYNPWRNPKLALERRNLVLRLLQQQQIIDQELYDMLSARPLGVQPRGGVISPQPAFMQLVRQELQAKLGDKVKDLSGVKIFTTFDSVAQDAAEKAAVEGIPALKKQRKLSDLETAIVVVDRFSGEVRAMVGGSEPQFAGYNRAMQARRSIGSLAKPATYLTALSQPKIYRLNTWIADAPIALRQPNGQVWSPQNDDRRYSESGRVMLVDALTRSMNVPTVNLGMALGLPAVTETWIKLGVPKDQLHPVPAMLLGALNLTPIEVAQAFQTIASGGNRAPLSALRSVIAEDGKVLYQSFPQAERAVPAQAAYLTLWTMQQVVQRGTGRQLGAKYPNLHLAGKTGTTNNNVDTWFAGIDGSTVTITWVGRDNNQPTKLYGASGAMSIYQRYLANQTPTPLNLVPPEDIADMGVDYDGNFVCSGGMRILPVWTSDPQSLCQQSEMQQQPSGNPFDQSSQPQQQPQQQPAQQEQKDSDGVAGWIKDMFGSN
In short: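 E. coli PBP 1b (13.2 nM) is preincubated with test compound for 5 min at 30 °C. Buffer: 50 mM HEPES pH 7.5, 200 mM NaCl, 10 mM CaCl2, 0.08% decyl PEG, 10% DMSO, 15% methanol, 2 U μL−1 muramidase. Dansyl-lipid II (5 μM) is added for 5 min at 30 °C. Moenomycin A (1 μM, 10 min) quenches […]. Read by anion-exchange HPLC, in duplicate. IC50 from Hill fit; Ki via IC50 = Ki(1 + [s]/Km), Km = 1.8 μM.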

E. coli (25922) = assay: Antimicrobial susceptibility test; type: cell-based; details: Escherichia coli, 18 h, read-out: MIC E. coli (25922)
In short: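 Exponential-phase cells diluted to about 5 × 10^5 cfu mL−1, in CA-MHB for S. aureus ATCC 29213 and MHB for E. coli ATCC 25922. Test compound serially diluted in DMSO from a DMSO stock; final DMSO 1% (v/v), with 1% DMSO controls. After 37 °C for 18 h, OD600 is read and % inhibition taken against controls. MIC is the lowest concentration giving ≥90% inhibition. Three independent assays.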

inhibition at 50 µM (E. coli PBP 1b): 100%
MIC (E. coli (25922)): > 96 mg/L
SMILES: C=C(C/C=C(\C)CCC=C(C)C)CCC(C)(C)/C=C/CC/C(C)=C\CO[C@H](COP(=O)(O)O[C@H]1O[C@H](C(N)=O)[C@@](C)(O)[C@H](OC(N)=O)[C@H]1O[C@@H]1O[C@H](CO[C@@H]2O[C@H](CO)[C@@H](O)[C@H](O)[C@H]2O)[C@@H](O[C@@H]2O[C@H](C)[C@@H](O[C@@H]3O[C@H](C(=O)NC4=C(O)CCC4=O)[C@H](O)[C@H](O)[C@H]3O)[C@H](O)[C@H]2NC(C)=O)[C@H](O)[C@H]1NC(C)=O)C(=O)O [Moenomycin A]
